2 molecules from publication PMC3461514 (The Journal of Cell Biology, 2012) can be followed below.

Where a chain is given by its changes, count along the chain named. Numbers in names are those of the source.

One assay deals with T1, Rap1 (Homo sapiens, UniProt P62834, G12V).
T1 sequence (P62834 1-184 G12V): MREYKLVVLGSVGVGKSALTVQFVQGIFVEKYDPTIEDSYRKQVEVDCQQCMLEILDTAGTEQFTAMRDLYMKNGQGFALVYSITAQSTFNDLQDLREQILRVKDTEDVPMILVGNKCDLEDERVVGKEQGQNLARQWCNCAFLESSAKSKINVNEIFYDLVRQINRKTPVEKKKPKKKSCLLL
The assay is described as follows: Pull-down of HA-Rap1V12 from HEK293 cell lysates by GST-KRIT1 F123 variants. In kind it is binding. In short, it runs like this: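 HEK293 cells were transfected (Lipofectamine Plus) with HA-Rap1A(G12V) cDNA, then lysed after 24 h in cold 50 mM Tris-HCl pH 7.4, 150 mM NaCl, 0.5% NP-40, 5 mM MgCl2 plus protease inhibitors. Bead-immobilized GST-KRIT1 FERM variants (WT or L717,721A; 10 µg) were incubated with 350 µg clarified lysate overnight at 4°C. Beads were washed, run on 4–20% SDS-PAGE and immunoblotted with monoclonal anti-HA (1:4,000).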

A further assay has as its target HEG1-C19 peptide (Homo sapiens, UniProt Q9ULI3). Briefly: Affinity chromatography of KRIT1 FERM variants on HEG1-C19 peptide matrix. In kind it is binding. The note with it: GFP-KRIT1 FERM from HEK293 cell lysates. The gist of the method: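 Pull-down: human HEG1 C19 cytoplasmic tail model protein (His6, N-terminal in vivo biotinylation tag, E. coli-expressed) immobilized on beads; 10 µg added to 350 µg clarified lysate of HEK293 transfected 24 h with GFP-KRIT1 FERM WT or L717,721A; lysis in 50 mM Tris-HCl pH 7.4, 150 mM NaCl, 0.5% NP-40, 5 mM MgCl2 plus protease inhibitors; 4°C overnight; washed, 4–20% SDS-PAGE, anti-GFP immunoblot; three experiments.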

B1: GST-KRIT1 F123(R452E) (protein)
chain: EKVRIYRMDGSYRSVELKHGNNTTVQQIMEGMELSQETQQYFTIWICSENLSLQLKPYHKPLQHVRDWPEILAELTNLDPQRETPQLFLRRDVRLPLEVEKQIEDPLAILILFDEARYNLLKGFYTAPDAKLITLASLLLQIVYGNYESKKHKQGFLNEENLKSIVPVTKLKSKAPHWTNRILHEYKNLSTSEGVSKEMHHLQRMFLQNCWEIPTYGAAFFTGQIFTKASPSNHKVIPVYVGVNIKGLHLLNMETKALLISLKYGCFMWQLGDTDTCFQIHSMENKMSFIVHTKQAGLVVKLLMKLNGQLMPTER
modifications: left off: GST, end not stated, kept
Turning to B1, in the assay with Rap1, the “interaction with Rap1” value is “does not bind to Rap1”.

B2: KRIT1(L717,721A): human KRIT1 Leu717/Leu721 to Ala mutant, used as FERM domain or full-length protein (protein)
chain: B1 chain with E33R, L298A, L302A
modifications: left off: GST, end not stated, kept
As for B2, in the assay with HEG1-C19 peptide, the “binding to the HEG1-C19 peptide” value is recorded as “markedly reduced binding”.
